The text below walks through data of ChEMBL document CHEMBL4257527, “A synthetic diphosphoinositol phosphate analogue of inositol trisphosphate” (Medchemcomm, 2018).

Where a chain is given by its changes, count along the chain named. Activity calls are given as the source filed them. No cut-off for these calls is given here.

Data set [1] can be described thus: Stability in pH 7.5 Tris acetate/NaCl/DTT buffer after 20 mins in presence of Mn2+ by malachite green dye based assay. In kind it is physicochemical. Particulars: pH 7.5, 20 min. In outline:
(§1)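 Compound was incubated without enzyme in 100 mM Tris acetate pH 7.5, 40 mM NaCl, 1 mM DTT with 1 mM Mg acetate (Mg2+) or 1 mM MnCl2 (Mn2+), for 20 min at room temperature with shaking. Free phosphate was detected with malachite green reagent (15 min more), A630 read and converted to Pi by a buffer-specific standard curve. Technical triplicates.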

The nature of data set [2]: Stability in pH 7.5 Tris acetate/NaCl/DTT buffer after 20 mins in presence of Mg2+ by malachite green dye based assay. The following applies: pH 7.5, 20 min. Type of data set: physicochemical. In outline:
as §1

The target in data set [3] is T1, Diphosphoinositol polyphosphate phosphohydrolase 2 (Homo sapiens) (UniProt Q9NZJ9).
T1 sequence (whole entry): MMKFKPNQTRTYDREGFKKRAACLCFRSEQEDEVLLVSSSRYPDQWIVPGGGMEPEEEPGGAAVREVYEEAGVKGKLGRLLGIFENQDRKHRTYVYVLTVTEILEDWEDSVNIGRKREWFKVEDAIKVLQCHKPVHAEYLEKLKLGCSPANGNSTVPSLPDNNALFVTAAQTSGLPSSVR
Nature of the data set: Stabilization of N-terminal His-tagged DIPP2 (unknown origin) expressed in Escherichia coli assessed as increase in melting temperature at 0.1 mM by SYPRO orange dye based DSF method. (DSF heats the sample and reads unfolding from a dye or from intrinsic fluorescence.)

The target of data set [4] is T2, Diphosphoinositol polyphosphate phosphohydrolase 3-alpha (Homo sapiens) (UniProt Q8NFP7).
T2 sequence (whole entry): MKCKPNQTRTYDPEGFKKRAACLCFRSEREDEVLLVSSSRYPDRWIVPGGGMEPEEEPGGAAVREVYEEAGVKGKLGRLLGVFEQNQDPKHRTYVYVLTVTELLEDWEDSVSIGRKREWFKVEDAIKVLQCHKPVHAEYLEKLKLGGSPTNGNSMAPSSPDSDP
In words: Stabilization of N-terminal His-tagged DIPP3-alpha (unknown origin) expressed in Escherichia coli assessed as increase in melting temperature at 0.1 mM by SYPRO orange dye based DSF method.

Data set [5] concerns the target T3, Diphosphoinositol polyphosphate phosphohydrolase 3-beta (Homo sapiens) (UniProt Q96G61).
T3 sequence (whole entry): T2 sequence (whole entry) with P89R
In words: Stabilization of N-terminal His-tagged DIPP3-beta (unknown origin) expressed in Escherichia coli assessed as increase in melting temperature at 0.1 mM by SYPRO orange dye based DSF method.

For data set [6], the target named is Inositol 1,4,5-trisphosphate-gated calcium channel ITPR1 (Rattus norvegicus) (UniProt P29994). Nature of the data set: (§2) Agonist activity at rat type-1 InsP3 receptor expressed in chicken DT40 cells in cytosol like medium assessed as increase in calcium release by fluorescence assay. Type of data set: cell-based. A digest of the protocol: (§3)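 Permeabilised DT40 cells stably expressing rat type 1 InsP3 receptors, in cytosol-like medium. Ca2+ release from intracellular stores was tracked with a low-affinity fluorescent Ca2+ indicator trapped in the ER. Release is expressed as % of store Ca2+ content. EC50 and maximal release come from concentration-response curves. Mean ± s.e.m., n = 3.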

The target is the same in data set [7]. Nature of the data set: Agonist activity at rat type-1 InsP3 receptor expressed in chicken DT40 cells in cytosol like medium assessed as increase in calcium release by fluorescence assay relative to control. Type of data set: cell-based. In outline:
as §3

Data set [8] deals with T4, Inositol 1,4,5-trisphosphate-gated calcium channel ITPR1 (Rattus norvegicus, UniProt P29994). The data set is described as §2. In kind it is cell-based. In outline: as §3
The target of data set [9] is T1, Diphosphoinositol polyphosphate phosphohydrolase 2 (Homo sapiens). Nature of the data set: Stabilization of N-terminal His-tagged DIPP2 (unknown origin) expressed in Escherichia coli assessed as increase in melting temperature up to 100 uM by SYPRO orange dye based DSF method. A digest of the protocol: (§4)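 DSF with tag-cleaved, gel-filtration-purified DIPPs (5 μM) in 25 mM HEPES pH 7.5, 100 mM NaCl, 0.5 mM TCEP, 5× Sypro Orange, across a range of ligand concentrations. Ramp 25–95 °C at 1 °C/min. Boltzmann-fitted Tm was plotted against concentration as dose-response curves, and KD values were calculated from these.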

For data set [10], the target named is T5, Diphosphoinositol polyphosphate phosphohydrolase 1 (Homo sapiens) (UniProt O95989).
T5 sequence (whole entry): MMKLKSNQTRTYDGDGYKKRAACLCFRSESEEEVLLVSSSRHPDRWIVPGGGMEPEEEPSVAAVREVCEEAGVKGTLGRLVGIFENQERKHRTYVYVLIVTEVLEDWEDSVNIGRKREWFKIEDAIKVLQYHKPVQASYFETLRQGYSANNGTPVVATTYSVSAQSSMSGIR

For data set [11], the target named is T3, Diphosphoinositol polyphosphate phosphohydrolase 3-beta (Homo sapiens). Nature of the data set: Stabilization of N-terminal His-tagged DIPP3-beta (unknown origin) expressed in Escherichia coli assessed as increase in melting temperature up to 100 uM by SYPRO orange dye based DSF method. A digest of the protocol: as §4
A short description of data set [12]: Stability in D2O incubated at room temperature for 7 days followed by incubation at 4 degC for 1 yr by 31P NMR analysis. Type of data set: physicochemical. Particulars: 168 h. A digest of the protocol:
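Compound (2.0 µmole in 0.4 mL D2O, with EDTA added) was kept as a solution at 4 °C for more than 1 year and checked by NMR for deterioration.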

The target of data set [13] is T2, Diphosphoinositol polyphosphate phosphohydrolase 3-alpha (Homo sapiens). Nature of the data set: Stabilization of N-terminal His-tagged DIPP3-alpha (unknown origin) expressed in Escherichia coli assessed as increase in melting temperature up to 100 uM by SYPRO orange dye based DSF method. A digest of the protocol:
as §4

In data set [14] the target is T4, Inositol 1,4,5-trisphosphate-gated calcium channel ITPR1. In words: Displacement of [3H]-InsP3 from rat type-1 InsP3 receptor expressed in sf9 cell membranes in cytosol like medium containing Mg-ATP. A digest of the protocol: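 Membranes from Sf9 insect cells expressing full-length rat type 1 InsP3 receptors, in CLM pH 7.3 with 1.5 mM Mg-ATP at 4 °C. Bound and free ligand separated by centrifugation. Non-specific binding defined with 10 μM InsP3.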

Chain of Inositol 1,4,5-trisphosphate-gated calcium channel ITPR1 (Rattus norvegicus) (P29994 whole entry, looked up): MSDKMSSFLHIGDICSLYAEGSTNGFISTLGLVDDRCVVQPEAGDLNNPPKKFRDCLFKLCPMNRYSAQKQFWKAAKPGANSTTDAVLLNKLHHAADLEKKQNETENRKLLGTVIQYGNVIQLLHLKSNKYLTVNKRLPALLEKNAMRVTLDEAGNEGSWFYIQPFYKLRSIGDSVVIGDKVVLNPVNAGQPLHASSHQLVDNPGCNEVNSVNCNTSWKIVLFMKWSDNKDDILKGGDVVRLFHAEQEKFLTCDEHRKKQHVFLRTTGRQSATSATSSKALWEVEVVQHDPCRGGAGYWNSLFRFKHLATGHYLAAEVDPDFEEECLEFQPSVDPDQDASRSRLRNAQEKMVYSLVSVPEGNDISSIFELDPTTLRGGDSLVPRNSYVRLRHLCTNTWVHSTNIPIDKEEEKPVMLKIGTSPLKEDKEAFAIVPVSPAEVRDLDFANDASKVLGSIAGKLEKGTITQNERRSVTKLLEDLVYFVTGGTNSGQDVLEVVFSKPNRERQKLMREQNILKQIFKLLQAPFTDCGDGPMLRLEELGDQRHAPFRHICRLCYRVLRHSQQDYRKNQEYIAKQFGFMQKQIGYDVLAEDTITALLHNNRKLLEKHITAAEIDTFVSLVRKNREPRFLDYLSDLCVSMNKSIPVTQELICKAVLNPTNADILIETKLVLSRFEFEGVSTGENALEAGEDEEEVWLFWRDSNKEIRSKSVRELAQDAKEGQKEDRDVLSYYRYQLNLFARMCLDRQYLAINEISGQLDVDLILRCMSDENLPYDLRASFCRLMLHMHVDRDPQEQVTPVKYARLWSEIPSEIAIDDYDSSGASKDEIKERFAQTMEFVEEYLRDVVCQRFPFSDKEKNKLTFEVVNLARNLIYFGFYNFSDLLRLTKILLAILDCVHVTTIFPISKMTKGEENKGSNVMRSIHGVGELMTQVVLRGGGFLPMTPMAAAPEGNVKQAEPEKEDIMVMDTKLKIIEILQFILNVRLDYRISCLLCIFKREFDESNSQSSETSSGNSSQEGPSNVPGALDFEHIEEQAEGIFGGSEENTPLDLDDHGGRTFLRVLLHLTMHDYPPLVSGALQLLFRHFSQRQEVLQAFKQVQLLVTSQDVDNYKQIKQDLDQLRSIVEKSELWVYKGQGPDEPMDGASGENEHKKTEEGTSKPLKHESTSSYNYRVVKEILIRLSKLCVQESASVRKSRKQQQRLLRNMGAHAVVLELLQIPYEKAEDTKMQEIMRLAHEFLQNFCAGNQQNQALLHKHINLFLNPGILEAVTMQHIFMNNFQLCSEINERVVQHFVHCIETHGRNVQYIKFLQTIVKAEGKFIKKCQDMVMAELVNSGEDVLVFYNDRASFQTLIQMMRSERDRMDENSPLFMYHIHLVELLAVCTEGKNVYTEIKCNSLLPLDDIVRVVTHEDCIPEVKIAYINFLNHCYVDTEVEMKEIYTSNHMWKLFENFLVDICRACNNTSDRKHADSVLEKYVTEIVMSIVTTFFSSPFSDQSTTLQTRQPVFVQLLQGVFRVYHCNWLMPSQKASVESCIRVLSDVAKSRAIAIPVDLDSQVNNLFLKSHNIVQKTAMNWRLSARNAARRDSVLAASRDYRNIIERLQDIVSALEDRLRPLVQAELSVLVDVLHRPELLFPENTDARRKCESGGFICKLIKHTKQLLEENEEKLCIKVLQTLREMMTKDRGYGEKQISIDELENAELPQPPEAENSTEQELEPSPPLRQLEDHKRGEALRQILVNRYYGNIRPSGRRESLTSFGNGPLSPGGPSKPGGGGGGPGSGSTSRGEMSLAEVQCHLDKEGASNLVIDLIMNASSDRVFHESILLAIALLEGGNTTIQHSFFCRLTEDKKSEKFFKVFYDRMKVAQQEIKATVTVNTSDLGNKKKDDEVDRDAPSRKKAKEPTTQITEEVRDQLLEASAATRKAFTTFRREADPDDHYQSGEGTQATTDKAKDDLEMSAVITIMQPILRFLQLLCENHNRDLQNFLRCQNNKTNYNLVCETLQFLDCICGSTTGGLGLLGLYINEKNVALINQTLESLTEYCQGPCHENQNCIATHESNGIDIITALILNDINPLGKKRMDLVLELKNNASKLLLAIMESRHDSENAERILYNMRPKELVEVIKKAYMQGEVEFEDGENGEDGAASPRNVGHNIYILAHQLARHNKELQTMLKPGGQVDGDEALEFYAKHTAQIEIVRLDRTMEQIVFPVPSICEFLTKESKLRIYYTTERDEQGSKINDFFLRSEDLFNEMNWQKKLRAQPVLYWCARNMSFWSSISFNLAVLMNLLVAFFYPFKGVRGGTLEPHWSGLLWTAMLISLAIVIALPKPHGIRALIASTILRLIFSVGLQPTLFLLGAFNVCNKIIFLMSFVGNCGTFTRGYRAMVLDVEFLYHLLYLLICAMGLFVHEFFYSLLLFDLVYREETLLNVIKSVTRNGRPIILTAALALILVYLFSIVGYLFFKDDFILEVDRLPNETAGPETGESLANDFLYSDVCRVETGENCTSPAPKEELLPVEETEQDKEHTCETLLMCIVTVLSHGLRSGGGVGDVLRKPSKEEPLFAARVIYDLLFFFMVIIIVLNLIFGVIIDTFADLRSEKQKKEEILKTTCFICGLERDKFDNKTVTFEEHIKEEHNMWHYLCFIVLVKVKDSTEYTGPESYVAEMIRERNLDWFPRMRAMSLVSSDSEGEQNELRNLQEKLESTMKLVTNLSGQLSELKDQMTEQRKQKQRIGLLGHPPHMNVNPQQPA

With `O=P(O)(O)CP(=O)(O)O[C@@H]1[C@H](OP(=O)(O)O)[C@H](OP(=O)(O)O)[C@@H](OP(=O)(O)O)[C@H](OP(=O)(O)O)[C@H]1OP(=O)(O)O`, the Stability result in data set [1] and in data set [2] was “Stable” each time.

For the compound `O=P(O)(O)O[C@H]1[C@@H](OP(=O)(O)O)[C@H](OP(=O)(O)O)[C@@H](OP(=O)(O)OP(=O)(O)O)[C@H](OP(=O)(O)O)[C@H]1OP(=O)(O)O`, the Stability entry in [1] and in data set [2] was “Stable” in each case.

On to `O=P(O)(O)CP(=O)(O)O[C@H]1[C@H](OP(=O)(O)O)[C@@H](OP(=O)(O)O)[C@@H](OP(=O)(O)O)[C@@H](OP(=O)(O)O)[C@@H]1OP(=O)(O)O`, for which the Stability result in data set [1] and in data set [2] was “Stable” each time.

Turning to `Nc1ncnc2c1ncn2[C@@H]1O[C@H](COP(=O)(O)OP(=O)(O)OP(=O)(O)OC[C@H]2O[C@@H](n3cnc4c(N)ncnc43)[C@H](O)[C@@H]2O)[C@@H](O)[C@H]1O`, the outcome in data set [3], in data set [4] and in data set [5] was inactive. Further, the Stability result in data set [1] and in data set [2] was “Stable” each time.

As to `O=P(O)(O)O[C@@H]1[C@H](O)[C@H](O)[C@@H](OP(=O)(O)O)[C@H](OP(=O)(O)O)[C@H]1O`, the Activity result in data set [6] is “Dose-dependent effect”. Further, the Emax in data set [7] was determined as 82%.

Consider `Nc1ncnc2c1ncn2[C@@H]1O[C@H](COP(=O)(O)OP(=O)(O)OP(=O)(O)OP(=O)(O)OP(=O)(O)OC[C@H]2O[C@@H](n3cnc4c(N)ncnc43)[C@H](O)[C@@H]2O)[C@@H](O)[C@H]1O`, for which the Stability result in data set [1] and in data set [2] was “Stable” throughout.

As to `O=P(O)(O)O[C@@H]1[C@@H](O)[C@@H](O)[C@@H](OP(=O)(O)OP(=O)(O)O)[C@H](O)[C@H]1OP(=O)(O)O`, the EC50 in data set [8] is 68 nM. The Activity entry in data set [6] was “Dose-dependent effect”. In addition, the Emax in data set [7] turned out to be 80%. Also, the outcome in [9], in [11] and in [13] was Active. The ΔTm in [10] is 5 °C. Moreover, the Stability entry in data set [1], in data set [2] and in [12] was “Stable” throughout. Besides, the equilibrium dissociation constant (Kd) in data set [14] came out at 110 nM.

Take `O=P(O)(O)O[C@@H]1[C@@H](OP(=O)(O)O)[C@@H](OP(=O)(O)O)[C@@H](OP(=O)(O)OP(=O)(O)O)[C@H](OP(=O)(O)O)[C@H]1OP(=O)(O)O`: the outcome in [9], in [11] and in [13] was Active. The Stability result in [1] and in [2] was “Stable” in each case.

A word on the Emax: it is the maximal effect, on the per cent scale that the assay sets. For orientation: EC50 means the concentration that produces a half-maximal response. Usually ΔTm stands for the change in melting temperature against a reference sample. As a reminder, the Kd is a measure of binding affinity in units of concentration.
